Screens from PubChem BioAssay.
Rows were chosen to be rich in hits. Some 4.3% of all compounds tested hit in one or more screens of this group.
CR mimetic SO – reduction of superoxide in aged yeast, primary screen, HTS; S. cerevisiae aged cells, superoxide DHE fluorescence; stronger effect = lower value; superoxide response (% of plate mean), % at 10 µM; actives 0.18% (n = 330,000);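 active = superoxide response under a set limit, about three screen SD below normal, cut at about 65% in these data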;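 note: yeast aged for seven days with compound at 30 °C before DHE staining; 100% = average MFI of all compound-treated wells on the plate with controls excluded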
AHR act – AHR activators, primary screen, cell-based, luminescence, luciferase reporter, human; actives 2.5% (n = 320,000); AHR-responsive luciferase reporter cells; activation, % at 5 µM; in the data active = activation above about 47%;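 note: 0% = vehicle wells and 100% = reference agonist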
SR-BI HDL uptake – inhibitors of SR-BI mediated HDL lipid uptake, primary screen, ldlA[mSR-BI] cells, fluorescence, single point. Scavenger receptor class B member 1 (Mus musculus), Q61009. ldlA[mSR-BI] CHO cells, DiI-HDL uptake fluorescence, 3 h. inhibition, % at 12.5 µM. actives 0.96% (n = 320,000);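 active = mean replicate inhibition of at least 70% and a set share of replicates each scoring 70 or more; inconclusive = meets just one of the two criteria; inactive = fails both criteria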;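 note: 0% = median of neutral control wells and 100% = median of positive control wells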
Target sequence (Q61009 whole entry, looked up): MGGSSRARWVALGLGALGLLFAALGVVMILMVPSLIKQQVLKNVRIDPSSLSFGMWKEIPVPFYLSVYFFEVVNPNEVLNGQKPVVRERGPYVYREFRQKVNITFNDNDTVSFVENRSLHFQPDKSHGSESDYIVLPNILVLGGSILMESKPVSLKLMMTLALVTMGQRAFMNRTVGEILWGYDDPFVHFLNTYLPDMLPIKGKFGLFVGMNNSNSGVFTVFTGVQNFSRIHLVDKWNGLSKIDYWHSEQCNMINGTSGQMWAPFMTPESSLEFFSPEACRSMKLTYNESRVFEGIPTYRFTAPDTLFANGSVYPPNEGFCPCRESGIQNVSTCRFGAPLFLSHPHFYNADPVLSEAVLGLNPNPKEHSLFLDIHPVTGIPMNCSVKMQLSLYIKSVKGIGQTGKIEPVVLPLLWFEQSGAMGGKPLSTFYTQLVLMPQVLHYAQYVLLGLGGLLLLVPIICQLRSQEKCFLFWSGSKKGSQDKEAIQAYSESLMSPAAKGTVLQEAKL
SMARCA2 activ – SMARCA2 (BRM) function activators, primary screen, cell-based, luminescence, high throughput; activation, % at 9.1 µM; actives 1% (n = 370,000); AID 652017, 2013; MG213 cells, MMTV-luciferase reporter, dexamethasone, overnight; in the data active = activation above about 7.8%;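 note: 0% = vehicle wells and 100% = reference activator wells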
SR-BI uptake up – activators of SR-BI mediated DiI-HDL uptake, primary screen, ldlA[mSR-BI] CHO cells, DiI fluorescence; activation, % at 12.5 µM; AID 504775, 2011; 3 h; 100 = double the neutral-control signal; actives 0.096% (n = 320,000);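 active = mean replicate activation of at least 60% and every replicate at or above 60%; inconclusive = mean or all-replicate condition met, but not both; inactive = mean below 60% and not all replicates reaching 60%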;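 note: 0% = median plate neutral-control signal and 100% = twice that signal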
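Material: SR-BI-overexpressing, LDLR-lacking CHO cells | Dosing: Single compound concentration, delivered by pin transfer | Probe or stimulus: Labelled HDL, 10 µg/mL | Signal: Bottom-read cell fluorescence after medium removal, ex 550/em 595 nm | Schedule: 3 h, 37 °C | Evaluation: HDL uptake via cellular fluorescence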
Lipid droplet – inhibitors of hepatocyte lipid droplet formation, primary screen, imaging, high-throughput imaging, BODIPY stain; AID 1656, 2009; AML12 mouse hepatocytes, oleate lipid droplets; inhibition, % at 6.5 µM; actives 0.4% (n = 240,000);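 active = lipid droplet intensity inhibited by at least 50%, with more than 500 cells counted; inconclusive = wells with under 300 cells, treated as cytotoxic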
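Material: mouse AML12 hepatocyte cell line, fixed after treatment; Timing: compound with oleate, overnight; Technique: high-content imaging of BODIPY-stained droplets and DAPI nuclei; Probe or stimulus: oleate, 100 µM final; Dosing: compound at 6.5 µM only.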
SMARCA2 conf – SMARCA2 (BRM) function activators, confirmation, cell-based, luminescence, triplicate. shares compounds with SMARCA2 activ. MG213 cells, MMTV-luciferase with dexamethasone, overnight; MG213 cells expressing E1A, Rb sequestered; DMSO wells 0%, reference activator 100%. activation, % at 9.1 µM. actives 30% (n = 3,500). AID 652260, 2013;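 active = activation above its plate's cutoff, the mean activation of tested wells plus 3 SD, cut at about 7.9% in these data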
GAL4-VP16 Luc – GAL4-VP16 luciferase reporter activation, counter-screen for SMARCA2 (BRM) activator project, cell-based, pG5luc, luminescence, high throughput | activation, % at 9.1 µM | shares compounds with SMARCA2 activ | HEK293 GAL4-VP16 pG5luc reporter; scaled: DMSO wells 0%, SAHA wells 100% | actives 41% (n = 3,500) | AID 686939, 2013;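 active = activation above the solvent-only control well mean plus 3 SD, averaged across control plates, cut at about 5.2% in these data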
The depositor's hits bear a star; ? = inconclusive; / = not tested or not shown.

SMILES	CR mimetic SO	AHR act	SR-BI HDL uptake	SMARCA2 activ	SR-BI uptake up	Lipid droplet	SMARCA2 conf	GAL4-VP16 Luc
COC(=O)[C@]12C[C@H](CC(=O)NCc3cccs3)C(=O)N(Cc3cccc4ccccc34)C1=C[C@H](C(C)C)O[C@@H]2C1CC1	/	/	/	-3	/	/	/	/
CCCCOc1ccc(C(=O)NC2CCCCN(C(C)C)C2=O)cc1 (stereo unspecified)	/	/	/	-4	/	/	/	/
CCCc1cc(=O)oc2cc(OCC(=O)NCCCn3ccnc3)ccc12	88	30	-14	0	14	-6	/	/
COc1ccccc1NC(=O)CSc1nnc(-c2ccoc2C)o1	107	-2	-27	5	27	/	/	/
COc1ccc(S[C@]2(C(=O)N3CCCC3)CC(=O)N(C(=O)Nc3ccc(C)c(Cl)c3)[C@@H]2c2ccc(OC)cc2)cc1	/	/	/	-1	/	/	/	/
Cc1ccc(CN2CC(C(=O)Nc3cc(C)ccn3)CC2=O)cc1 (stereo unspecified)	95	-2	1	10*	-1	/	17*	6.3*
COc1ccc(-c2cc(NC=O)c3ncc(-c4cccc(C(=O)NCCN(C)C)c4)n3c2)cc1	/	/	/	8.0*	/	/	11*	0
CC1=NN(Cc2ccccc2)C(=O)C1	87	1	-35	10*	35	-12	-4	1
Cc1cc(N/N=C/c2ccc(F)cc2)nc(-n2nc(C)cc2C)n1	102	24	/	-4	/	2	/	/
COC(=O)C1CN(Cc2cn(CCC3OCCO3)nn2)CCS(=O)(=O)N1Cc1ccc(Cl)cc1 (stereo unspecified)	/	/	/	-5	/	/	/	/
CCCCCCCCN1C(=O)N2Cc3ccc(C)cc3C2CS1(=O)=O (stereo unspecified)	/	/	/	-6	/	/	/	/
O=C(N[C@H](C(=O)N1CCC[C@H]1C(=O)NCc1ccccc1)c1ccccc1)C1CCCC1	/	/	/	-2	/	/	/	/
COC(=O)[C@]12C[C@H](CC(=O)NCc3ccc(OC)c(OC)c3)C(=O)N(Cc3ccccc3)C1=C[C@H](C(C)(C)C)O[C@@H]2C	/	/	/	-3	/	/	/	/
COc1ccccc1CCn1cnc(-c2ccc(F)cc2F)c1CC(C)C	/	/	/	-7	/	/	/	/
COc1ccc(-c2ccc(SCC(=O)NC3CCCC3)nn2)cc1	/	/	/	-4	/	/	/	/
Cc1ccc(/C=N/NC(=O)Nc2ccccc2)o1	94	27	11	8.2*	-11	-14	12*	10*
Cc1ccc(CNC(=O)C2CCC(=O)N(C3CCCC3)C2)c(F)c1F (stereo unspecified)	119	2	2	9.7*	-2	7	-2	0
C=CS(=O)(=O)c1c2cc(OC)ccc2nc2ccc(OC)cc12	/	/	24	15*	-24	/	-9	13*
COc1ccc(S(N)(=O)=O)cc1C(=O)OCC(=O)N1c2ccccc2NC(=O)C1(C)C	87	2	24	-1	-24	/	/	/
Cc1csc(NC(=O)c2nc3nccc(C)n3n2)n1	105	8	-28	8.6*	28	/	4	4
Cc1nc(-c2ccccc2)sc1-c1ccn[nH]1	89	12	1	12*	-1	10	14*	13*
COc1ccccc1-c1sc2ccccc2c1-c1ccc2c(c1)OCO2	91	33	63	1	-63	/	/	/
COC(=O)[C@]12C[C@H](CC(=O)NCc3cccs3)C(=O)N(Cc3cccc4ccccc34)C1=C[C@H](C1CCCC1)O[C@@H]2C	/	/	/	-3	/	/	/	/
Cc1cccc(Nc2nnc(SC/C(O)=C(\C#N)c3nc4ccccc4[nH]3)s2)c1	103	36	4	1	-4	-49	/	/
O=C(Nc1nc2ncccn2c1-c1ccc(C(F)(F)F)cc1)c1ccc(F)cc1	/	/	/	-1	/	/	/	/
SMILES	CR mimetic SO	AHR act	SR-BI HDL uptake	SMARCA2 activ	SR-BI uptake up	Lipid droplet	SMARCA2 conf	GAL4-VP16 Luc
COC(=O)c1ccc(CC(=O)c2nc3ccccc3s2)cc1	100	24	-11	10*	11	-17	8.8*	6.9*
O=C(Cn1sc2ccccc2c1=O)Nc1ccccc1	/	/	/	12*	/	/	6	0
O=C1ON(Cc2ccccc2)C(c2ccccc2)N1c1ccccc1 (stereo unspecified)	/	/	-9	11*	9	/	-2	0
c1cc[n+](CCCC[n+]2ccccc2)cc1	100	0	-28	2	28	12	/	/
CC(C)Cc1cc(C(=O)NCc2cccs2)no1	79	4	-6	13*	6	0	7	14*
COCCCNC(=O)/C=C/c1ccc(Cl)cc1	91	3	9	12*	-9	/	3	1
CCCC[C@H]1C2CC(OC(=O)Nc3ccc(F)cc3)C(C2)[C@H]2CCCCN21 (stereo partly specified)	/	/	/	-3	/	/	/	/
COc1ccc(C(=O)C[n+]2ccc3c(c2)nc(Cc2ccccc2)n3C)cc1	/	/	/	-4	/	/	/	/
COC(=O)c1c(NC(=O)c2ccco2)sc2c1CCC2	113	6	23	0	-23	/	/	/
CC(C)(C)c1ccc(NC(=O)Nc2ccc(OCC(=O)N3CCOCC3)cc2)cc1	101	7	0	8.2*	0	18	5	15*
O=C(O)[C@@H]1[C@@H]2C[C@@H]2CN1c1ncccc1[N+](=O)[O-]	118	2	3	9.9*	-3	15	2	0
CCn1cc(C(=O)NCCc2ccc(Cl)cc2)c(=O)c2cc(S(=O)(=O)N(C)C)ccc21	/	/	38	-2	-38	0	/	/
CC(C)C[C@@H]1COc2cc(N3CCCC3)ccc2S(=O)(=O)N1	/	/	/	-5	/	/	/	/
COc1ccc(-n2nc(C(=O)NCC(=O)N3CCN(c4ccccn4)CC3)c3ccccc3c2=O)cc1	100	0	51	11*	-51	/	6	2
O=C(Nc1ccc(F)cc1)C(c1ccccc1)N1CCN(c2ccncc2)CC1 (stereo unspecified)	/	/	/	8.3*	/	/	2	0
